A selection: hits, their analogues and other compounds. The true share with any hit is near 1.4%.
Fh CTSL1 inh = Fasciola hepatica cathepsin L1 inhibitors, primary screen, counter-screen for PFM18AAP inhibitor project, biochemical, QFRET, fluorogenic peptide substrate. recombinant F. hepatica cathepsin L1, Z-Leu-Arg-MCA fluorescence. inhibition, % at 5.96 µM. hit rate 0.49% among 300,000;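 active = inhibition above the mean of all tested compounds plus 3 SD, set per screening campaign, cut at about 17% in these data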;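 note: 0% = plate median of test compound wells and 100% = 1 µM Z-Phe-Ala-diazomethylketone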
Neddyl block = inhibitors of cullin neddylation, primary screen, biochemical, TR-FRET, uHTS, NAE and Ubc12; inhibition, % at 25 µM; hit rate 0.58% among 360,000; AID 651699, 2012; in the data active = inhibition above about 36%
SUMO HTRF inh = inhibitors of in vitro SUMOylation cascade, primary screen, biochemical, HTRF, uHTS. SUMO-conjugating enzyme UBC9 (Homo sapiens), P63279. HTRF SUMOylation assay, SAE1/SAE2 + UBC9. inhibition, % at 35 µM. hit rate 0.36% among 290,000. AID 2006, 2009; in the data active = inhibition above about 50%, passing the limit was not always enough
Target sequence (P63279 whole entry, looked up): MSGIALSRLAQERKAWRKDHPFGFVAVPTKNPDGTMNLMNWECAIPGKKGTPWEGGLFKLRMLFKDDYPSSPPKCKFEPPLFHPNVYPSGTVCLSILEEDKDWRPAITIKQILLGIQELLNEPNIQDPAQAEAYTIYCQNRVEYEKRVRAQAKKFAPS
UCH37 DUB inh = inhibitors of human UCH37 deubiquitinase, primary screen, biochemical, Ub-AMC cleavage, fluorescence. Ubiquitin carboxyl-terminal hydrolase isozyme L5 (Homo sapiens), Q9Y5K5. inhibition, % (test concentration not listed). purified proteasome/UCH37. AID 588478, 2011. hit rate 0.33% among 330,000;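 active = mean inhibition over replicate wells above about 20%, limit read from the data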;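 note: 0% = compound-free wells with enzyme and 100% = wells lacking proteasome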
Target sequence (Q9Y5K5 whole entry, looked up): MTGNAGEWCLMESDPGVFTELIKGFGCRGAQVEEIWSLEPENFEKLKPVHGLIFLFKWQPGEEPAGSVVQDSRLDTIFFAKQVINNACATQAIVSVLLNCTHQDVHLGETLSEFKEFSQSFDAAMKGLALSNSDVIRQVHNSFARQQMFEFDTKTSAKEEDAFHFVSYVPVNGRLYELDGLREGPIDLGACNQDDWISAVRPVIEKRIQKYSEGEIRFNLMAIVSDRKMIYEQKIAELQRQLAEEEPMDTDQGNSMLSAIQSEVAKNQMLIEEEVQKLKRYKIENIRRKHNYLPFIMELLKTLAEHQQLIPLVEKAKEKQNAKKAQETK
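assay system = human UCH37 enzyme supplied as purified proteasome complex | amount = proteasome at 0.15 nM in the dispensed enzyme solution | schedule = 30 min compound-proteasome preincubation then 25 min substrate reaction, room temperature | measured by = fluorescence, ex 355 nm, em 460 nm | benchmarks = no-proteasome wells (full inhibition) and compound-free wells (no inhibition)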
Neddyl conf = blockade of NEDD8 conjugation to cullin – biochemical, TR-FRET, single concentration, confirmation. shares compounds with Neddyl block. TR-FRET cullin neddylation biochemical assay. calls only at 25 µM. hit rate 13% among 1,800. AID 652217, 2013; in the data active = inhibition above about 40%;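 note: neddylation substrate is the cullin 1 ring ligase complex with SKP2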
Numbers without * were called inactive; i = inactive; . = no result shown; + = active, no number; ! = a repeat was not active.

SMILES	Fh CTSL1 inh	Neddyl block	SUMO HTRF inh	UCH37 DUB inh	Neddyl conf
CCOc1cccc(-c2c(C(=O)NN=Cc3sccc3C)nnn2-c2nonc2N)c1	.	.	.	0.3	.
S=c1[nH]nc(-c2cccnc2)n1N=Cc1cccs1	.	.	.	3.4	.
O=C(Cn1cncn1)NN=Cc1cccnc1	.	.	.	3.7	.
COc1cc(C(=O)NN=Cc2coc3ccccc3c2=O)cc(OC)c1OC	.	.	.	-29.5	.
c1ccc(-c2nc(N3CCCC3)nc3ccccc23)cc1	3.7	26.9	33.1	-37.3	.
CCOc1ccc(-c2c(C(=O)NN=Cc3ccc(O)cc3)nnn2-c2nonc2N)cc1	.	.	.	1.3	.
CC1CCc2c(sc(N)c2C(N)=O)C1 (stereo not given)	2.0	40.2*	9.3	-27.4	i
Cc1cc(C=O)c(C)c2c1[nH]c1ccccc12	.	40.1*	.	.	i
O=C(NC1CCCCC1)C(c1ccncc1)n1c(=O)c(-c2ccccc2)nc2ccccc21 (stereo not given)	.	45.1*	.	.	+
O=C1C(Cl)=C(N2CCCC2)C(=O)N1c1ccc(F)cc1	29.4*	-37.2	16.6	4.6	.
CCOC(=O)C1=C(C)C(c2ccc(OC)cc2)NC(=O)N1 (stereo not given)	3.5	-3.0	5.8	4.8	.
CCc1nnc(NC(=O)c2ccc(-c3ccccc3F)o2)s1	2.2	42.3*	33.5	-16.3	i
O=C1CC(N2CCOCC2)=NN1c1ccc([N+](=O)[O-])cc1	-4.9	-1.7	95.6	14.9	.
CC(=O)c1ccc(C(=O)Nc2ccc3c(c2)C(=O)NC3=O)cc1	3.7	44.8*	8.4	-5.4	i
O=C1CC2(CCCCC2)Oc2ccc(Cl)cc21	-3.2	28.0*	.	-33.9	i
CCN(CC)CCCN(Cc1cc2cc3c(cc2[nH]c1=O)OCO3)C(=S)NCc1ccco1	-0.9	41.3*	9.3	-191.6	i
O=C(NN1C(=O)c2ccc3c4c(ccc(c24)C1=O)CC3)c1ccc(Br)cc1	1.8	45.5*	-6.3	i	i
CC(=NNC(=S)NCc1ccccc1)c1ccc(C(C)(C)C)cc1	.	.	.	2.3	.
Cc1ccc2cc3cc(C(=O)NCCCN4CCc5ccccc5C4)oc3nc2c1	12.2	57.4*	26.2	-359.1	+
O=C(Nc1ccc2nsnc2c1)N1CCCCC1	1.6	43.7*	51.8	-50.3	i
O=C(CCN1C(=O)S/C(=C/c2ccc(F)cc2)C1=O)Nc1ccc(O)c(C(=O)O)c1	-3.4	44.0*	13.9	-11.5	i
O=C(NCc1ccco1)c1cnn2c(C(F)(F)F)cc(-c3ccccc3)nc12	-0.4	42.0*	5.3	-23.1	i
CCOc1cc(C2NC(=O)c3ccccc3O2)ccc1OC (stereo not given)	1.0	44.3*	-7.6	3.4	i
CCN(CC)c1ccc(C(=O)NNC(=O)CCNC(=O)c2ccccc2)cc1	.	11.5	.	6.4	.
COC(=O)c1ccc(CON=Cc2ccc(OC)cc2OC)cc1	.	.	.	4.0	.
SMILES	Fh CTSL1 inh	Neddyl block	SUMO HTRF inh	UCH37 DUB inh	Neddyl conf
C=CCc1cccc(C=NNC(=O)C[n+]2ccccc2)c1O	.	.	.	7.2	.
CC(=NOCC(=O)NN=Cc1ccccc1)c1cccs1	.	.	.	2.2	.
COCCCNC(=O)/C(C#N)=C/c1c(N2CCN(c3ccccc3)CC2)nc2ccccn2c1=O	1.5	62.4*	17.7	-304.9	+
Cc1ccc2oc(-c3ccco3)cc(=O)c2c1	3.5	45.5*	3.2	-189.9	+
Cc1cccc(C)c1NC(=O)C1CCCN1S(=O)(=O)c1ccc(-c2ccc(=O)[nH]n2)s1 (stereo not given)	28.1*	-10.8	4.3	4.5	.
Cc1ccccc1NCC(=O)NN=C/C(Br)=C/c1ccccc1	.	.	.	-1.5	.
O=C(NN=Cc1cccnc1)c1ccc2ccccc2c1O	.	.	.	5.1	.
COCCN(C(=O)COC(=O)/C=C/c1ccc(OC)c(OC)c1)c1c(N)n(Cc2ccccc2)c(=O)[nH]c1=O	1.0	25.0	.	-38.6	.
O=S(=O)(N=Cc1ccccc1O)c1cccs1	.	.	.	-1.6	.
Nc1nc2c(c(=O)[nH]1)CN(Cc1ccccc1)CC2	-0.6	40.4*	.	-1.0	i
CCNC(=O)/C(C#N)=C/c1c(N2CCN(c3ccccc3)CC2)nc2ccccn2c1=O	.	43.2*	5.4	-270.1	+
CCCCc1c(O)n2c(nc3ccccc32)[nH]c1=O	-2.4	60.0*	-9.4	3.0	+
COc1ccc(C(=O)c2cnc(N=CN(C)C)s2)cc1	.	.	.	-4.8	.
CCc1ccc(-c2cnc3nc[nH]c(=O)c3n2)cc1	3.4	58.5*	.	i	+
Cc1cc(NN=Cc2cccc([N+](=O)[O-])c2)nc(-n2nc(C)cc2C)n1	.	.	.	6.8	.
COc1ccc2[nH]c(C(=O)O)c(NS(=O)(=O)c3ccc(C)c(C)c3)c2c1	3.4	40.3*	13.1	-11.5	i
Cc1ccc2c(=O)cc(C(F)F)oc2c1	-2.1	2.4	16.4	5.3	.
O=c1cc(-c2ccco2)oc2ccccc12	.	39.9*	.	-168.6	+
O=C(N/N=C/c1ccccc1O)C1(O)c2ccccc2-c2ccccc21	4.1	46.4*	-4.7	.	i
S=c1[nH]nc(-c2cc(-c3ccccc3)n[nH]2)n1/N=C/c1cccc(Cl)c1	4.2	90.0*	.	.	.
CCCCCC(=O)NN=Cc1ccccc1[N+](=O)[O-]	.	.	.	-0.2	.
O=C(Nc1ccc(F)cc1)N1CCCCCC1	-1.7	3.6	7.0	1.0	.
Cn1nccc1C(=O)NN=Cc1ccccc1[N+](=O)[O-]	.	.	.	6.9	.
CCOC(=O)N1CCN(c2cc(NCCC(=O)O)c3c4c(onc24)-c2ccccc2C3=O)CC1	21.3*	-28.5	-55.5	26.8*	.
Cc1onc(-c2ccccc2Cl)c1C(=O)Nc1sc2c(c1C#N)CCC2	1.3	17.7	16.4	2.5	.
SMILES	Fh CTSL1 inh	Neddyl block	SUMO HTRF inh	UCH37 DUB inh	Neddyl conf
COc1cc(/C=N/N2CCCCC2)cc([N+](=O)[O-])c1O	2.4	-32.3	6.4	.	.
Cc1cc(C)c(S(=O)(=O)/N=C2\C=C(NS(=O)(=O)c3ccccc3)C(=O)c3ccccc32)c(C)c1	-1.3	-19.0	19.4	.	.
S=c1[nH]nc(-c2cc(-c3ccccc3)n[nH]2)n1/N=C/c1ccc(Cl)c(Cl)c1	0.0	82.7*	.	.	i
Cc1nn(-c2ccccc2)c2c1P(=O)(O)/C(=C1\N(C)c3ccccc3C1(C)C)C=N2	0.0	44.8*	25.8	-2.1	i
COc1ccc(/C=N/n2cnc3c([nH]c4ccccc43)c2=O)cc1COc1ccccn1	26.3*	.	13.1	.	.
O=C(Nc1cccc2nsnc12)c1cccs1	3.3	.	23.9	-84.1	i
CCC(=O)N(Cc1ccco1)Cc1cc2cc3c(cc2[nH]c1=O)OCO3	9.9	40.8*	25.3	-155.6	i
COCc1cc(C)nc2sc(C(=O)Nc3ccc(OC)cc3)c(N)c12	0.3	48.6*	0.2	-74.5	+
